According to ChEMBL document CHEMBL3046177, “Plant growth inhibitory activity of p-hydroxyacetophenones and tremetones from Chilean endemic Baccharis species and some analogous: a comparative study” (J Agric Food Chem, 2002):
pIC50: −log10 of the molar value. The source made the active and inactive calls. The rule behind the calls is not given here.

What was measured:
[1] = test system: Trifolium pratense; experiment: Phytotoxicity against Trifolium pratense (red clover) assessed as inhibition of seed respiration during germination after 24 hr; type: functional, organism-based
Method in brief: (§1)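 Oxygen uptake of germinating seeds measured polarographically with a Clark-type electrode at 25 °C in a nonilluminated cell over 5 and 10 min, at several compound concentrations. Expressed as percent of control (100%). Three experiments; RI50 from Probit analysis.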

[2] = test system: Lactuca sativa; experiment: Phytotoxicity against Lactuca sativa (lettuce) assessed as inhibition of root development during seeding stage after 120 hr; type: functional, organism-based; conditions: read-out: I50
Method in brief: (§2)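 Petri-dish seedling assay on filter paper wetted with test solution (MeOH < 1%), 28 °C in the dark. Coleoptile/hypocotyl and root lengths of all germinated seeds measured after 120 h, then plants dried to constant weight at 40 °C. Three replicates; 50% inhibitory concentrations by Probit analysis of percent inhibition versus concentration.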

[3] = test system: Lolium multiflorum; experiment: Phytotoxicity against Lolium multiflorum (Italian ryegrass) assessed as inhibition of shoot development during seeding stage after 120 hr; type: functional, organism-based; conditions: read-out: I50; method in brief: as §2
[4] = test system: Physalis ixocarpa; experiment: Increase of shoot development during seeding stage in Physalis ixocarpa up to 50 uM after 120 hr; type: functional, organism-based; method in brief: as §2
[5] = test system: Lolium multiflorum (ryegrass); experiment: Phytotoxicity against Lolium multiflorum (ryegrass) assessed as inhibition of seed germination at 500 uM after 48 hr
[6] = test system: Lolium multiflorum; experiment: Increase of seed respiration during germination in Lolium multiflorum (Italian ryegrass)at 30 uM; type: functional, organism-based; method in brief: as §1
[7] = test system: Lolium multiflorum; experiment: Phytotoxicity against Lolium multiflorum (Italian ryegrass) assessed as inhibition of seed germination at 500 uM after 48 hr; type: functional
Method in brief: (§3)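 Seeds of uniform size on Whatman No.1 filter paper in 85 mm Petri dishes, wetted with 8 or 10 mL deionized water or test solution (MeOH < 1%); controls got matching water/methanol. Sealed, incubated at 28 °C in the dark, scored at 48 h intervals; germination = 1 mm radicle extrusion. Three replicates.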

[8] = test system: Physalis ixocarpa; experiment: Phytotoxicity against Physalis ixocarpa assessed as inhibition of root development during seeding stage after 120 hr; type: functional, organism-based; method in brief: as §2
[9] = test system: Lactuca sativa; experiment: Phytotoxicity against Lactuca sativa (lettuce) assessed as inhibition of shoot development during seeding stage after 120 hr; type: functional, organism-based; conditions: read-out: I50; method in brief: as §2
[10] = test system: Physalis ixocarpa; experiment: Phytotoxicity against Physalis ixocarpa assessed as inhibition of shoot development during seeding stage after 120 hr; type: functional, organism-based; method in brief: as §2
[11] = test system: Lolium multiflorum; experiment: Phytotoxicity against Lolium multiflorum (Italian ryegrass) assessed as inhibition of root development during seeding stage after 120 hr; type: functional, organism-based; conditions: read-out: I50; method in brief: as §2
[12] = test system: Physalis ixocarpa; experiment: Phytotoxicity against Physalis ixocarpa assessed as inhibition of seed respiration during germination after 24 hr; type: functional, organism-based; method in brief: as §1
[13] = test system: Trifolium pratense; experiment: Phytotoxicity against Trifolium pratense (red clover) assessed as inhibition of root development during seeding stage after 120 hr; type: functional, organism-based; conditions: read-out: I50; method in brief: as §2
[14] = test system: Lactuca sativa; experiment: Increase of root development during seeding stage in Lactuca sativa (lettuce) at 50 to 300 uM after 120 hr; type: functional, organism-based; method in brief: as §2
[15] = test system: Lolium multiflorum; experiment: Phytotoxicity against Lolium multiflorum (Italian ryegrass) assessed as inhibition of seed germination after 48 hr; type: functional; method in brief: as §3
[16] = test system: Physalis ixocarpa; experiment: Phytotoxicity against Physalis ixocarpa assessed as inhibition of seed germination after 48 hr; type: functional; method in brief: as §3
[17] = test system: Lolium multiflorum; experiment: Phytotoxicity against Lolium multiflorum (Italian ryegrass) assessed as inhibition of seed respiration during germination after 24 hr; type: functional, organism-based; method in brief: as §1
[18] = test system: Trifolium pratense; experiment: Increase of shoot development during seeding stage in Trifolium pratense (red clover) at 200 uM after 120 hr; type: functional, organism-based; method in brief: as §2
[19] = test system: Trifolium pratense; experiment: Increase of root development during seeding stage in Trifolium pratense (red clover) at 50 to 300 uM after 120 hr; type: functional, organism-based; method in brief: as §2
[20] = test system: Trifolium pratense; experiment: Phytotoxicity against Trifolium pratense (red clover) assessed as inhibition of seed germination after 48 hr; type: functional; method in brief: as §3
[21] = test system: Lolium multiflorum; experiment: Phytotoxicity against Lolium multiflorum (Italian ryegrass) assessed as inhibition of seed respiration during germination at 300 to 500 uM after 24 hr; type: functional, organism-based; method in brief: as §1
[22] = test system: Lactuca sativa; experiment: Phytotoxicity against Lactuca sativa (lettuce) assessed as inhibition of seed germination after 48 hr; type: functional; method in brief: as §3
[23] = test system: Lactuca sativa; experiment: Phytotoxicity against Lactuca sativa (lettuce) assessed as inhibition of seed respiration during germination after 24 hr; type: functional, organism-based; method in brief: as §1
[24] = test system: Trifolium pratense; experiment: Phytotoxicity against Trifolium pratense (red clover) assessed as inhibition of shoot development during seeding stage after 120 hr; type: functional, organism-based; conditions: read-out: I50; method in brief: as §2

| Structure (SMILES) | I50 [1] | pIC50 [2] | pIC50 [3] | Activity [4] | inhibition at 500 µM [5] | Activity [6] | inhibition at 500 µM [7] | pIC50 [9] | pIC50 [11] | I50 [12] | pIC50 [13] | Activity [14] | GI50 [15] | GI50 [16] | I50 [17] | Activity [18] | Activity [19] | GI50 [20] | Activity [21] | GI50 [22] | also measured |
| --- | --- | --- | --- | --- | --- | --- | --- | --- | --- | --- | --- | --- | --- | --- | --- | --- | --- | --- | --- | --- | --- |
| C=C(C)[C@H]1Cc2c(ccc(C(C)=O)c2OC(C)=O)O1 [4-ACETYL TREMETONE] | inactive | 4.06 | 4.06 | Active | 30% | Active | 30% | 4.05 | 4.09 | inactive | 4.35 | Active | 79.9 µM | 55.2 µM | inactive | Active | Active | 40 µM | Active | 85.5 µM | pIC50 ([8]; read-out: I50): 4.15; pIC50 ([10]; read-out: I50): 4.18; I50 [23]: inactive; pIC50 [24]: 4.35 |
| CC(=O)Oc1ccc(C(C)=O)cc1 [4-(ACETATE)ACETOPHENONE] | inactive | 4.41 | 4.11 | Active | 30% | Active | 30% | 4.41 | 4.12 | inactive | 3.66 | Active | 75.3 µM | inactive | inactive | Active | Active | 233 µM | Active | 41 µM | I50 [8]: inactive; I50 [10]: inactive; I50 [23]: inactive; pIC50 [24]: 3.63 |
